The source made the active and inactive calls.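 Rule for the calls, unless noted: active = viability at or below 10% of carrier control in both of two separate runs; inconclusive = viability at or below 10% in only one of the two runs; inactive = the rest.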

The text below walks through data of PubChem BioAssay.

Test [1] can be described thus: reducers of endogenous Her2 protein level, primary screen, SKBR3 breast tumor cells, AlphaScreen, ATP viability (AID 461;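 active = Her2 level under about 52% in both replicate screens, with viability over 70% of control, limit read from the data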;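 for Her2 level: lower value means less Her2 protein in the cells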;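 for viability: percent of carrier control wells set as 100% viability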). The settings on record: 18-24 h, measured here: SKBR3 viability, ATP luminescence, at 10 µM.
The target of test [2] is Receptor tyrosine-protein kinase erbB-2 (Homo sapiens) (UniProt P04626). Described as above. The settings on record: 18-24 h, at 10 µM, stronger effect = lower value.
Receptor tyrosine-protein kinase erbB-2 (Homo sapiens), sequence (P04626 whole entry, looked up): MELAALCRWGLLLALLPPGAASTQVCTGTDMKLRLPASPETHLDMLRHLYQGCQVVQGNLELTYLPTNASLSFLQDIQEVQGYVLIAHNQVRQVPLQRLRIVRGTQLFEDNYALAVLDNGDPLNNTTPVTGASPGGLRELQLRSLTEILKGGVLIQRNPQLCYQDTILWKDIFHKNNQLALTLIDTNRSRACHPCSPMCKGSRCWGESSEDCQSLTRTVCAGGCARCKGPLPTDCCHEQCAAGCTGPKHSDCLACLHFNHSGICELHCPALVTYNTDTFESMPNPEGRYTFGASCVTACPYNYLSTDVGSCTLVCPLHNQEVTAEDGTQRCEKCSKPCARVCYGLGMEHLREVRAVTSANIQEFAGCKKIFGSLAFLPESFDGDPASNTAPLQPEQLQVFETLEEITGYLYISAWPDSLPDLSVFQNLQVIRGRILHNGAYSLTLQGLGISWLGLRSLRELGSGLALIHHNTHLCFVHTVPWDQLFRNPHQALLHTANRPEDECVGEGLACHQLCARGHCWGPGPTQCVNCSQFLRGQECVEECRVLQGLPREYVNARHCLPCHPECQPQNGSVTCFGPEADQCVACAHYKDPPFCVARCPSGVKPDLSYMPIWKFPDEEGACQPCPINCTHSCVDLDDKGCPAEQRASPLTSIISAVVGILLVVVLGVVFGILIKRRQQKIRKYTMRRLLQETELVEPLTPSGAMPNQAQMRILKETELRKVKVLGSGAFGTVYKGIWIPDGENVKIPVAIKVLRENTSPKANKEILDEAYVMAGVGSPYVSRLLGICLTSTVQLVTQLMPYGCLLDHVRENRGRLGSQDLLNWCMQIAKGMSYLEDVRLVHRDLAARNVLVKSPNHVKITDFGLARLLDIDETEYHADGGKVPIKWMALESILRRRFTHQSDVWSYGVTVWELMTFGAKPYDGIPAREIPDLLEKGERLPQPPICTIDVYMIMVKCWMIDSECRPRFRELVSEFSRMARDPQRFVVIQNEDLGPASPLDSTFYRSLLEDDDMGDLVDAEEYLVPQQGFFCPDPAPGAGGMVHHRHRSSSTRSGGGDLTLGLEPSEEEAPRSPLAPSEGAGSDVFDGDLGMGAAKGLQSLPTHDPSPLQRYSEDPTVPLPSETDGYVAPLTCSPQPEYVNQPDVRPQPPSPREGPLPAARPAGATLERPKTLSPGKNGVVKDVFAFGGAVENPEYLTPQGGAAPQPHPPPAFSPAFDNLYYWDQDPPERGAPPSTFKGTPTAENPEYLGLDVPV
Test [3] can be described thus: SK-BR-3 cell growth inhibitors, pilot screen, 24 h, human (AID 572).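 Note: compound exposure lasted between 18 and 24 h rather than exactly 24 h; 100% = carrier-treated control wells.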 The conditions noted are these: SK-BR-3 viability, CellTiter-Glo luminescence, at 10 µM, stronger effect = lower value.
The nature of test [4]: HUVEC growth inhibition – cell-based, human, primary screen (AID 575;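 active = viability at or below 30% in both replicate assays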;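 note: 100% = median of untreated cell wells with 0.1% DMSO on each plate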). The settings on record: HUVEC proliferation, CellTiter-Glo luminescence, 72 h; at 10 µM; stronger effect = lower value. The procedure, abridged:
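Assay system: primary human umbilical vein endothelial cells / Buffer or medium: endothelial basal medium with 2% FBS plus growth supplements / Compound dosing: one dose, 10 µM final, 0.1% DMSO / Timing: 72 h treatment at 37 °C / Signal: CTG luminescence / Benchmarks: 32 DMSO-only cell-control wells (high), 32 MePR drug-control wells (low) per plate / Plate: collagen-coated 384-well format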

The nature of test [5]: growth inhibitors of H69AR lung tumor, primary screen, human, duplicate replicates (AID 580;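 active = viability at or under a set limit in both replicates, limit being median viability minus 3 SD, cut at about 48% in these data, passing the limit was not always enough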;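 note: 100% = mean luminescence of untreated wells and 0% = no signal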). The conditions noted are these: H69AR lung tumor cells viability, ATP luminescence, 72 h; at 10 µM; stronger effect = lower value.
A short description of test [6]: reversal of MRP1-mediated doxorubicin resistance, pilot screen, H69AR cells, doxorubicin co-treatment (AID 601;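 active = viability loss from added drug above about 55%, and viability with drug at most 40%, in both replicates, limit read from the data, passing the limit was not always enough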). The conditions noted are these: CellTiter-Glo, 72 h, at 10 µM; for differential viability (reversal): stronger effect = higher value.
Test [7] is described as follows: 384-well plate pilot, post-Golgi transport modulator project, inhibition of yeast transport mutant growth (AID 636; in the data active = inhibition above about 31%). The settings on record: absorbance 615 nm, about 18 h, stronger effect = higher value.
Test [8] in a line: growth suppression of yeast trafficking mutant, preliminary HTS, modulators of trafficking downstream of Golgi apparatus project, 1536-format plate, OD 615 nm (AID 637; in the data active = inhibition above about 30%). The conditions noted are these: yeast transport mutant growth, absorbance 615 nm, 18 h; stronger effect = higher value.
Where [9] appears, read: H69AR cells + 2 uM doxorubicin, measured here: viability with 2 uM doxorubicin, stronger effect = lower value.
[10] abbreviates: H69AR cells, compound alone cytotoxicity.

Regarding `CCOCC(=O)Nc1nc2ccc(OC)cc2s1`, the viability is 107% in test [1]; 107% (inactive) in test [3]; 93.9% (inactive) in test [4]; 90.4% (inactive) in test [5]; 81.5% in test [6] (setting [9]); 90.4% in test [6] (setting [10]). For the same molecule, the Her2 level in test [2] is 102% (inactive). Moreover, the differential viability (reversal) in test [6] (H69AR cells + 2 uM doxorubicin) was 8.94% (inactive). For the same molecule, the inhibition is 0.79% (inactive) in test [7] and 5.57% (inactive) in test [8].
`O=C(CS(=O)(=O)c1cn(Cc2ccc(Cl)cc2)c2ccccc12)N1CCOCC1`: the viability in test [1] was 84%; in test [3] it was 84% (inactive); in test [4], 105% (inactive); in test [5] it was 97% (inactive); in test [6] (setting [9]) it was 88.6%; in test [6] (setting [10]), 97%. Further, in test [2], the Her2 level was 92.5% (inactive). Further, the differential viability (reversal) in test [6] (H69AR cells + 2 uM doxorubicin) was 8.43% (inactive). Besides, the inhibition is -1.87% (inactive) in test [7] and -2.62% (inactive) in test [8].
On to `COc1ccc(C2NC(c3ccc(OC)c(OC)c3OC)C(C)C(=O)C2C)c(OC)c1OC` (stereo not given), for which the viability was 99.5% in test [1]; 99.5% (inactive) in test [3]; 99.7% (inactive) in test [4]; 92.4% (inactive) in test [5]; 84.5% in test [6] (setting [9]); 92.4% in test [6] (setting [10]). In addition, the Her2 level in test [2] was 88.5% (inactive). For the same molecule, the differential viability (reversal) in test [6] (H69AR cells + 2 uM doxorubicin) is 7.84% (inactive). Moreover, the inhibition is -3.42% (inactive) in test [7] and -2.22% (inactive) in test [8].
On to `CCN(CC)S(=O)(=O)c1ccc2oc(C(=O)O)c(C)c2c1`, for which the viability in test [1] is 108%; in test [3], 108% (inactive); in test [4], 102% (inactive); in test [5] it was 103% (inactive); in test [6] (setting [9]) it was 92.2%; in test [6] (setting [10]), 103%. Further, the Her2 level in test [2] is 100% (inactive). In addition, in test [6] (H69AR cells + 2 uM doxorubicin), the differential viability (reversal) is 10.4% (inactive). For the same molecule, the figures for the inhibition in test [7] and in test [8] were -0.4% (inactive) and 4.43% (inactive), respectively.
On to `O=C(c1ccco1)N1CCN(c2c(-c3ccccc3)c3cc(Cl)ccc3[nH]c2=O)CC1`, for which the viability in test [1] is 94%; in test [3], 94% (inactive); in test [4], 52.4% (inactive); in test [5], 24.5% (active); in test [6] (setting [9]), 6.86%; in test [6] (setting [10]), 24.5%. The Her2 level in test [2] was 61.5% (inactive). Moreover, the differential viability (reversal) in test [6] (H69AR cells + 2 uM doxorubicin) was 17.6% (inactive). For the same molecule, the inhibition in test [7] is -2.11% (inactive); in test [8], 7.42% (inactive).
In the case of `CC(C)n1c(=NC(=O)c2ccco2)c(C#N)cc2c(=O)n3ccccc3cc21`, the viability in test [1] is 100%; in test [3] it was 100% (inactive); in test [4], 84.1% (inactive); in test [5], 6.44% (active); in test [6] (setting [9]), 2.43%; in test [6] (setting [10]), 6.44%. In addition, the Her2 level in test [2] was 106% (inactive). The differential viability (reversal) in test [6] (H69AR cells + 2 uM doxorubicin) is 4.01% (inactive). In addition, the inhibition in test [7] is 3.16% (inactive); in test [8], -6.61% (inactive).
For `O=C(NCC1CCCO1)c1ccc(N2CCCCC2)nc1` (stereo not given), the viability was 91.5% in test [1]; 91.5% (inactive) in test [3]; 113% (inactive) in test [4]; 90.1% (inactive) in test [5]; 85.6% in test [6] (setting [9]); 90.1% in test [6] (setting [10]). Also, the Her2 level in test [2] was 109% (inactive). Moreover, the differential viability (reversal) in test [6] (H69AR cells + 2 uM doxorubicin) is 4.52% (inactive). The inhibition in test [7] is 0.26% (inactive); in test [8] it was -2.83% (inactive).
Turning to `O=C(NCc1ccco1)Nc1ccc2nsnc2c1`, the viability in test [1] was 104%; in test [3], 104% (inactive); in test [4], 51.5% (inactive); in test [5] it was 22% (active); in test [6] (setting [9]) it was 23.2%; in test [6] (setting [10]), 22%. For the same molecule, in test [2], the Her2 level is 114% (inactive). In addition, the differential viability (reversal) in test [6] (H69AR cells + 2 uM doxorubicin) is -1.17% (inactive). The values for the inhibition in test [7] and in test [8] were -3.6% (inactive) and -6.45% (inactive), respectively.
For `CCc1ccc(NS(=O)(=O)c2ccc3[nH]cc(C(=O)N4CCCCC4)c(=O)c3c2)cc1`, the viability in test [1] was 124%; in test [3], 124% (inactive); in test [4] it was 102% (inactive); in test [5] it was 89.6% (inactive); in test [6] (setting [9]), 84%; in test [6] (setting [10]) it was 89.6%. Further, the Her2 level in test [2] is 92% (inactive). Also, the differential viability (reversal) in test [6] (H69AR cells + 2 uM doxorubicin) is 5.6% (inactive). The inhibition in test [7] is -5.66% (inactive); in test [8], -0.81% (inactive).
Turning to `OC1(c2cccc(C(F)(F)F)c2)CCNCC1`, the viability in test [1] was 110%; in test [3] it was 110% (inactive); in test [4] it was 96.5% (inactive); in test [5], 90.8% (inactive); in test [6] (setting [9]) it was 86.2%; in test [6] (setting [10]), 90.8%. In addition, the Her2 level in test [2] was 91% (inactive). For the same molecule, the differential viability (reversal) in test [6] (H69AR cells + 2 uM doxorubicin) is 4.62% (inactive). The results for the inhibition in test [7] and in test [8] were -8.53% (inactive) and -3.02% (inactive), respectively.
Consider `CCN(CC(=O)NCc1cccs1)C(=O)c1cc(S(=O)(=O)N2CCOCC2)ccc1C`, for which the viability in test [1] was 89.5%; in test [3], 89.5% (inactive); in test [4], 98.8% (inactive); in test [5], 87.7% (inactive); in test [6] (setting [9]) it was 88.3%; in test [6] (setting [10]), 87.7%. In addition, the Her2 level in test [2] is 118% (inactive). Besides, the differential viability (reversal) in test [6] (H69AR cells + 2 uM doxorubicin) was -0.58% (inactive). Besides, the inhibition in test [7] was -4.03% (inactive); in test [8] it was -10% (inactive).
With `CCCCn1c(CN(C)Cc2ccccc2)nc2c1c(=O)n(C)c(=O)n2C`, the viability in test [1] is 83%; in test [3], 83% (inactive); in test [4], 71.1% (inactive); in test [5] it was 71.6% (inactive); in test [6] (setting [9]) it was 79.6%; in test [6] (setting [10]) it was 71.6%. The Her2 level in test [2] is 101% (inactive). In addition, in test [6] (H69AR cells + 2 uM doxorubicin), the differential viability (reversal) is -7.99% (inactive). Also, the inhibition in test [7] was -3.24% (inactive); in test [8] it was -0.63% (inactive).
Turning to `CCOC(=O)CSc1nn(C)c(=S)s1`, the viability in test [1] was 97.5%; in test [3], 97.5% (inactive); in test [4], 73.2% (inactive); in test [5], 102% (inactive); in test [6] (setting [9]), 94.9%; in test [6] (setting [10]), 102%. Besides, the Her2 level in test [2] was 106% (inactive). In addition, the differential viability (reversal) in test [6] (H69AR cells + 2 uM doxorubicin) was 7.25% (inactive). In addition, the values for the inhibition in test [7] and in test [8] were -2.4% (inactive) and -1.5% (inactive), respectively.
For `CCOc1ccc(N(CC(=O)NCC2CCCO2)S(=O)(=O)c2ccc(OC)c(OC)c2)cc1` (stereo not given), the viability in test [1] is 105%; in test [3], 105% (inactive); in test [4], 118% (inactive); in test [5] it was 116% (inactive); in test [6] (setting [9]), 96.3%; in test [6] (setting [10]), 116%. The Her2 level in test [2] was 98.5% (inactive). Further, the differential viability (reversal) in test [6] (H69AR cells + 2 uM doxorubicin) is 19.2% (inactive). Moreover, the inhibition in test [7] is -4% (inactive); in test [8] it was -5.97% (inactive).
As for `CC1(C)CC(=O)CC(C)(C)N1OC(=O)c1ccccn1`, the viability in test [1] was 106%; in test [3], 106% (inactive); in test [4], 94% (inactive); in test [5], 102% (inactive); in test [6] (setting [9]), 93.6%; in test [6] (setting [10]), 102%. Further, in test [2], the Her2 level is 94% (inactive). For the same molecule, in test [6] (H69AR cells + 2 uM doxorubicin), the differential viability (reversal) is 8.9% (inactive). Also, the inhibition is -2.3% (inactive) in test [7] and 5.74% (inactive) in test [8].
